Measurements published in ChEMBL document CHEMBL1123041, “Synthesis of new bis(aminoethanethiol) (BAT) derivatives: possible ligands for 99mTc brain imaging agents” (J Med Chem, 1985).

Key:
[1] = test system: Rattus norvegicus; experiment: Biodistribution in Sprague-Dawley rat kidneys(2) 15 minutes after intravenous administration, [99mTc]/[125I] IAP ratio); format: ADME, organism-based, Kidney; conditions: in vivo, 0.25 h
Summary of the method: (§1)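 99mTc complex and [125I]iodoantipyrine were co-injected iv into rats. Rats were killed by cardiectomy at 2 or 15 min, and organs were excised, weighed and gamma-counted in two channels with spillover correction. The ratio is 99mTc percent dose divided by 125I percent dose in the same organ, averaged over three rats. Radiochemical purity of the complexes was >95% by reversed-phase HPLC.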

[2] = test system: Rattus norvegicus; experiment: Biodistribution in Sprague-Dawley rat skin 2 minutes after intravenous administration, [99mTc]/[125I] IAP ratio); format: ADME, organism-based, Zone of skin; conditions: in vivo; summary of the method: as §1
[3] = test system: Rattus norvegicus; experiment: Biodistribution in Sprague-Dawley rat small intestine 15 minutes after intravenous administration, [99mTc]/[125I] IAP ratio); format: ADME, organism-based; conditions: in vivo, 0.25 h; summary of the method: as §1
[4] = test system: Rattus norvegicus; experiment: Biodistribution in Sprague-Dawley rat small intestine 2 minutes after intravenous administration, [99mTc]/[125I] IAP ratio); format: ADME, organism-based; conditions: in vivo; summary of the method: as §1
[5] = test system: Rattus norvegicus; experiment: Biodistribution in Sprague-Dawley rat spleen 15 minutes after intravenous administration, [99mTc]/[125I] IAP ratio); format: ADME, organism-based; conditions: in vivo, 0.25 h; summary of the method: as §1
[6] = test system: Rattus norvegicus; experiment: Biodistribution in Sprague-Dawley rat spleen 2 minutes after intravenous administration, [99mTc]/[125I] IAP ratio); format: ADME, organism-based; conditions: in vivo; summary of the method: as §1
[7] = test system: Rattus norvegicus; experiment: Biodistribution in Sprague-Dawley rat thyroid 15 minutes after intravenous administration, [99mTc]/[125I] IAP ratio); format: ADME, organism-based, Thyroid gland; conditions: in vivo, 0.25 h; summary of the method: as §1
[8] = test system: Rattus norvegicus; experiment: Biodistribution in Sprague-Dawley rat thyroid 2 minutes after intravenous administration, [99mTc]/[125I] IAP ratio); format: ADME, organism-based, Thyroid gland; conditions: in vivo; summary of the method: as §1
[9] = test system: Rattus norvegicus; experiment: Compound was evaluated for the biodistribution in Sprague-Dawley rats in muscle 15 minutes after intravenous administration, [99mTc]/[125I] IAP ratio); format: ADME, organism-based, Muscle tissue; conditions: in vivo, 0.25 h; summary of the method: as §1
[10] = test system: Rattus norvegicus; experiment: Biodistribution in Sprague-Dawley rat blood 15 minutes after intravenous administration, [99mTc]/[125I] IAP ratio); format: ADME, organism-based; conditions: in vivo, 0.25 h; summary of the method: as §1
[11] = test system: Rattus norvegicus; experiment: Biodistribution in Sprague-Dawley rat blood 2 minutes after intravenous administration, [99mTc]/[125I] IAP ratio); format: ADME, organism-based; conditions: in vivo; summary of the method: as §1
[12] = test system: Rattus norvegicus; experiment: Biodistribution in Sprague-Dawley rat brain 15 minutes after intravenous administration, [99mTc]/[125I] IAP ratio); format: ADME, organism-based; conditions: in vivo, 0.25 h; summary of the method: as §1
[13] = test system: Rattus norvegicus; experiment: Biodistribution in Sprague-Dawley rat brain 2 minutes after intravenous administration, [99mTc]/[125I] IAP ratio); format: ADME, organism-based; conditions: in vivo; summary of the method: as §1
[14] = test system: Rattus norvegicus; experiment: Biodistribution in Sprague-Dawley rat heart 15 minutes after intravenous administration, [99mTc]/[125I] IAP ratio); format: ADME, organism-based; conditions: in vivo, 0.25 h; summary of the method: as §1
[15] = test system: Rattus norvegicus; experiment: Biodistribution in Sprague-Dawley rat heart 2 minutes after intravenous administration, [99mTc]/[125I] IAP ratio); format: ADME, organism-based; conditions: in vivo; summary of the method: as §1
[16] = test system: Rattus norvegicus; experiment: Biodistribution in Sprague-Dawley rat stomach 15 minutes after intravenous administration, [99mTc]/[125I] IAP ratio); format: ADME, organism-based; conditions: in vivo, 0.25 h; summary of the method: as §1
[17] = test system: Rattus norvegicus; experiment: Biodistribution in Sprague-Dawley rat stomach 2 minutes after intravenous administration, [99mTc]/[125I] IAP ratio); format: ADME, organism-based; conditions: in vivo; summary of the method: as §1
[18] = test system: Rattus norvegicus; experiment: Biodistribution in Sprague-Dawley rat kidneys(2) 2 minutes after intravenous administration, [99mTc]/[125I] IAP ratio); format: ADME, organism-based, Kidney; conditions: in vivo; summary of the method: as §1
[19] = test system: Rattus norvegicus; experiment: Biodistribution in Sprague-Dawley rat liver 15 minutes after intravenous administration, [99mTc]/[125I] IAP ratio); format: ADME, organism-based; conditions: in vivo, 0.25 h; summary of the method: as §1
[20] = test system: Rattus norvegicus; experiment: Biodistribution in Sprague-Dawley rat liver 2 minutes after intravenous administration, [99mTc]/[125I] IAP ratio); format: ADME, organism-based; conditions: in vivo; summary of the method: as §1
[21] = test system: Rattus norvegicus; experiment: Biodistribution in Sprague-Dawley rat lungs(2) 15 minutes after intravenous administration, [99mTc]/[125I] IAP ratio); format: ADME, organism-based, Lung; conditions: in vivo, 0.25 h; summary of the method: as §1
[22] = test system: Rattus norvegicus; experiment: Biodistribution in Sprague-Dawley rat lungs(2) 2 minutes after intravenous administration, [99mTc]/[125I] IAP ratio); format: ADME, organism-based, Lung; conditions: in vivo; summary of the method: as §1
[23] = test system: Rattus norvegicus; experiment: Biodistribution in Sprague-Dawley rat muscle 2 minutes after intravenous administration, [99mTc]/[125I] IAP ratio); format: ADME, organism-based, Muscle tissue; conditions: in vivo; summary of the method: as §1
[24] = test system: Rattus norvegicus; experiment: Biodistribution in Sprague-Dawley rat skin 15 minutes after intravenous administration, [99mTc]/[125I] IAP ratio); format: ADME, organism-based, Zone of skin; conditions: in vivo, 0.25 h; summary of the method: as §1
[25] = Partition coefficient was determined at pH 7.0.; format: ADME; conditions: octanol/water
Summary of the method: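 99mTc-labelled BAT complex shaken with 3 g each of 1-octanol and 0.1 M phosphate buffer (pH 7.0), vortexed 3 min at room temperature, centrifuged 5 min. Two 0.5 g samples per layer counted in a well counter; PC = cpm/g octanol over cpm/g buffer. Octanol layer repartitioned until values were consistent; usually repeated three times.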

[26] = organism: Homo sapiens; experiment: The human serum protein binding activity was determined; format: functional
Summary of the method: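 Equilibrium dialysis: 0.4 mL pooled human serum against 0.4 mL 0.15 M phosphate buffer pH 7.4 containing 99mTc complex (~0.025 μCi), rotated 18 h at 37 °C. Both sides weighed and counted; percent free = buffer/serum radioactivity concentration ratio × 100. Membrane counted afterwards to check membrane binding.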

CC(C)(S)CNCC(CN)NCC(C)(C)S.Cl.Cl.Cl (stereo unspecified)
Dose [1]: 2.47% | Dose [2]: 8.84% | Dose [3]: 11.8% | Dose [4]: 5.09% | Dose [5]: 0.206% | Dose [6]: 0.274% | Dose [7]: 0.045% | Dose [8]: 0.124% | Dose [9]: 18.5% | Dose [10]: 8.07% | Dose [11]: 13.6% | Dose [12]: 0.288% | Dose [13]: 1.28% | Dose [14]: 0.375% | Dose [15]: 1.08% | Dose [16]: 5.24% | Dose [17]: 2.23% | Dose [18]: 3.57% | Dose [19]: 22.7% | Dose [20]: 21.7% | Dose [21]: 1.57% | Dose [22]: 3.08% | Dose [23]: 9.19% | Dose [24]: 9.43% | Partition coefficient [25]: 46.8 | Free [26]: 46.2%
